Where “and” joins values, the source holds several entries; their conditions need not be identical. Equal values may be shown once.
Key:
Wnt7a = assay: Serum high-throughput proteomics; type: in vivo, homo sapiens; details: study day 16, 5, 15, 20 mg
osteocalcin = assay: Serum bone turnover biomarker osteocalcin; type: in vivo, homo sapiens
Method in brief: (§1)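 Participants got test compound (5, 15 or 20 mg) or placebo once daily on day 1 and days 3–16. Serum was drawn at screening and pre-dose on days 1, 5, 7, 12 and 16, and on days 22 (±1) and 45 (±2), at the same time as baseline. CTX-1, P1NP and osteocalcin were measured by electrochemiluminescence immunoassay and BSAP by sandwich ELISA. Results are percent change from baseline versus pooled placebo.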

P1NP = assay: Serum bone turnover biomarker P1NP; type: in vivo, homo sapiens; details: 15 mg QD for 14 days
Method in brief: as §1

[1] = test system: alveolar epithelial type II cells; details: cited from earlier work
[2] = Human PK, dose-to-man and exposure predictions; details: 15 mg once daily
CTX-1 = assay: Serum bone turnover biomarker CTX-1; type: in vivo, homo sapiens
Method in brief: as §1

BSAP = assay: Serum bone turnover biomarker BSAP; type: in vivo, homo sapiens
Method in brief: as §1

AXIN2 mRNA = assay: Target engagement: AXIN2 mRNA; type: in vivo, homo sapiens; details: hair follicle
Method in brief: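 Hair follicles (2 mm micropunch) and skin biopsies (4 mm) were taken from the lower back of the head on day −1 and on day 16, 8 ± 2 h after the last of 14 consecutive once-daily doses. AXIN2 mRNA was measured by qRT-PCR and normalized to the geometric mean of HPRT1, IPO8 and POLR2A. Fold change from baseline was calculated by 2^−ΔΔCt, versus 8 pooled placebo participants.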

lung collagen deposition = details: cited from earlier work
Phase 1 Part 2 = type: in vivo, homo sapiens
Method in brief: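 Healthy adults got test compound (5, 15 or 20 mg) or placebo once daily on day 1 and days 3–16. The first cohort had 6 active and 2 placebo; later cohorts had 8 active and 3 placebo, each starting with a 2:1 sentinel group. Participants were discharged day 19, with follow-up 6 ± 1 and 29 ± 2 days after the last dose. Events were graded by CTCAE, with investigator-assessed relatedness. Placebo was pooled.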

Phase 1 Part 1 = type: in vivo, homo sapiens; details: Part 1, 7 mg
Method in brief: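 Healthy adults were randomized to one oral dose of test compound (7, 20 or 40 mg; 6 active, 2 placebo per cohort), with a sentinel pair per cohort. Participants stayed in the unit ≥72 h post-dose, with follow-up at 6 ± 1 day. Adverse events were graded by CTCAE, and relatedness was assessed by the investigator. Placebo participants were pooled across cohorts.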

For `Cc1cc(-c2nccc3c2ccn3CC(=O)Nc2ccc(-c3cnccn3)cn2)ccn1` [AZD5055], the “Serum Wnt7a levels” value (Wnt7a) was “reduced on study day 16 for all AZD5055 dose levels evaluated”, the serum osteocalcin levels (osteocalcin; 15 and 20 mg doses) was “reductions” and the “serum osteocalcin levels vs placebo” value (osteocalcin; lower doses) was “comparable to those in the placebo group”. For the same molecule, the “estimated decrease in serum P1NP compared with the placebo group” value (P1NP) was 56.3%, the “differentiation of alveolar epithelial type II cells into alveolar type I cells” value [1] was “increasing differentiation of alveolar epithelial type II cells into alveolar type I cells” and the “predicted continuous inhibition of Porcupine across the dosing interval” value [2] was > 75%. For the same molecule, the “predicted trough AZD5055 concentration” value ([2]; 3-fold in vitro IC50) was 0.023 µmol/L, the “estimated increase in serum CTX-1 compared with the placebo group” value (CTX-1; 15 mg QD for 14 days) was 17.5% and the “estimated increase in serum CTX-1 compared with the placebo group” value (CTX-1; 20 mg QD for 14 days) was 32.8%. The “serum BSAP levels” value (BSAP; 20 mg dose) was “reductions”, the “serum BSAP levels vs placebo” value (BSAP; lower doses) was “comparable to those in the placebo group” and the “reduction of median AXIN2 mRNA levels” value (AXIN2 mRNA; 15 and 20 mg cohorts) was 50%–60%. For the same molecule, the “AXIN2 mRNA expression vs placebo-treated participants” value (AXIN2 mRNA; all dose levels, after 14 consecutive days of dosing) was “significantly reduced from baseline”, the “collagen deposition in the lungs” value (lung collagen deposition) was “reduced collagen deposition in the lungs” and the “Any TEAE leading to discontinuation of IMP” value (Phase 1 Part 2; Part 2, 5 mg QD, N=8) was 2 n (%). For the same molecule, the “Any TEAE leading to discontinuation of IMP” value (Phase 1 Part 2; Part 2, 15 mg QD, N=9) was 1 n (%), the “Any TEAE possibly related to the IMP (as assessed by investigator)” value (Phase 1 Part 2; Part 2 MAD pooled, N=26) was 7 (26.9%) n (%) and the Abdominal pain upper (Phase 1 Part 2; Part 2 MAD pooled, n=26) was 0 n (%). For the same molecule, the Application site scab (Phase 1 Part 2; Part 2 MAD pooled, n=26) was 0 n (%), the Breath odor (Phase 1 Part 2; Part 2 MAD pooled, n=26) was 1 (3.8) n (%) and the Cardiac disorders (Phase 1 Part 2; Part 2 MAD pooled, n=26) was 2 (7.7) n (%). The Coronavirus infection (Phase 1 Part 2; Part 2 MAD pooled, n=26) was 1 (3.8) n (%), the Cough (Phase 1 Part 2; Part 2 MAD pooled, n=26) was 0 n (%) and the Dermatitis contact (Phase 1 Part 2; Part 2 MAD pooled, n=26) was 0 n (%). For the same molecule, the Dizziness (Phase 1 Part 2; Part 2 MAD pooled, n=26) was 0 n (%), the Dysgeusia (Phase 1 Part 2; Part 2 MAD pooled, n=26) was 2 n (%) and 2 (7.7) n (%) and the Epistaxis (Phase 1 Part 2; Part 2 MAD pooled, n=26) was 1 (3.8) n (%). The Erythema (Phase 1 Part 2; Part 2 MAD pooled, n=26) was 1 (3.8) n (%), the Eye disorders (Phase 1 Part 2; Part 2 MAD pooled, n=26) was 2 (7.7) n (%) and the Folliculitis (Phase 1 Part 2; Part 2 MAD pooled, n=26) was 1 (3.8) n (%). The Gastrointestinal disorders (Phase 1 Part 2; Part 2 MAD pooled, n=26) was 1 (3.8) n (%), the “General disorders and administration site conditions” value (Phase 1 Part 2; Part 2 MAD pooled, n=26) was 11 (42.3) n (%) and the Headache (Phase 1 Part 2; Part 2 MAD pooled, n=26) was 5 (19.2) n (%). The Infections and infestations (Phase 1 Part 2; Part 2 MAD pooled, n=26) was 2 (7.7) n (%), the “Injury, poisoning and procedural complications” value (Phase 1 Part 2; Part 2 MAD pooled, n=26) was 5 (19.2) n (%) and the Limb injury (Phase 1 Part 2; Part 2 MAD pooled, n=26) was 1 (3.8) n (%). The “Medical device site dermatitis” value (Phase 1 Part 2; Part 2 MAD pooled, n=26) was 11 (42.3) n (%), the Nasal discomfort (Phase 1 Part 2; Part 2 MAD pooled, n=26) was 1 (3.8) n (%) and the Nausea (Phase 1 Part 2; Part 2 MAD pooled, n=26) was 0 n (%). The Nervous system disorders (Phase 1 Part 2; Part 2 MAD pooled, n=26) was 7 (26.9) n (%), the “Participants with ≥1 TEAE” value (Phase 1 Part 2; Part 2 MAD pooled, n=26) was 21 (80.8%) n (%) and 21 (80.8) n (%) and the “Participants with ≥1 TEAE of grade 1 severity” value (Phase 1 Part 2; Part 2 MAD pooled, n=26) was 16 (61.5%) n (%) and 16 (61.5) n (%). The “Participants with ≥1 TEAE of grade 2 severity” value (Phase 1 Part 2; Part 2 MAD pooled, n=26) was 5 (19.2%) n (%) and 5 (19.2) n (%), the “Participants with ≥1 TEAE of grade 3 severity” value (Phase 1 Part 2; Part 2 MAD pooled, n=26) was 0 n (%) and the “Participants with ≥1 TESAE” value (Phase 1 Part 2; Part 2 MAD pooled, n=26) was 0 n (%). The Photophobia (Phase 1 Part 2; Part 2 MAD pooled, n=26) was 1 (3.8) n (%), the Post procedural erythema (Phase 1 Part 2; Part 2 MAD pooled, n=26) was 1 (3.8) n (%) and the Post procedural inflammation (Phase 1 Part 2; Part 2 MAD pooled, n=26) was 1 (3.8) n (%). The Procedural pain (Phase 1 Part 2; Part 2 MAD pooled, n=26) was 2 (7.7) n (%), the “Respiratory, thoracic and mediastinal disorders” value (Phase 1 Part 2; Part 2 MAD pooled, n=26) was 2 (7.7) n (%) and the “Sensation of foreign body” value (Phase 1 Part 2; Part 2 MAD pooled, n=26) was 1 (3.8) n (%). For the same molecule, the Skin abrasion (Phase 1 Part 2; Part 2 MAD pooled, n=26) was 1 (3.8) n (%), the “Skin and subcutaneous tissue disorders” value (Phase 1 Part 2; Part 2 MAD pooled, n=26) was 1 (3.8) n (%) and the Suture rupture (Phase 1 Part 2; Part 2 MAD pooled, n=26) was 0 n (%). The Ventricular tachycardia (Phase 1 Part 2; Part 2 MAD pooled, n=26) was 2 (7.7) n (%), the “Vessel puncture site haematoma” value (Phase 1 Part 2; Part 2 MAD pooled, n=26) was 0 n (%) and the Vision blurred (Phase 1 Part 2; Part 2 MAD pooled, n=26) was 1 (3.8) n (%). The Vomiting (Phase 1 Part 2; Part 2 MAD pooled, n=26) was 0 n (%), the Wheezing (Phase 1 Part 2; Part 2 MAD pooled, n=26) was 0 n (%) and the “Participants with at least one TEAE” value (Phase 1 Part 1) was 2 (33.3%) n (%).

— article PMC12177174 (iScience, 2025)
